Test results as given in ChEMBL document CHEMBL1806370, “Development of novel naphthalimide derivatives and their evaluation as potential melanoma therapeutics” (Eur J Med Chem, 2011).

Experiments:
[1] = system: UACC-903; assay: Induction of apoptosis in human UACC-903 cells assessed as early apoptotic cells at 1 uM after 24 hrs using annexin-V-PE/7-AAD double staining by flow cytometry; format: functional
Outline: (§1)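 UACC 903 cells were exposed 24 h at 37 °C to 1, 5 or 25 µM, with DMSO as control. Cells were harvested, washed twice in cold PBS and resuspended at 1×10^6 cells/mL in binding buffer. They were stained with 7-AAD plus PE Annexin V for 20 min at room temperature in the dark and run by flow cytometry within 1 h. Gating: double-negative live, 7-AAD+ dead, Annexin V+/7-AAD− early apoptotic. Three separate experiments.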

[2] = system: Mus musculus; assay: Systemic toxicity in Swiss Webster mouse assessed as mortality at 15 mg/kg, ip administered every day for 28 days; format: organism-based; design: dose 15 mg/kg, route intraperitoneal; details: in vivo, 672 h
Outline: (§2)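 Swiss Webster mice, n = 4 per group, dosed i.p. once daily for 28 days at 5, 7.5, 10 or 15 mg/kg body weight. Body weight recorded twice per week; deaths noted over the dosing period.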

[3] = Cytotoxicity against human A375-S2 cells after 24 hrs by MTS assay; format: functional, cell-based; details: A375-S2, 24 h
Outline: (§3)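 Cells in DMEM with 10% FBS at 37 °C and 5% CO2 were plated at 5×10^3 per well and grown 24 h. They were then exposed 24 or 72 h to 0.5, 1, 5, 10, 25 and 50 µM, with final DMSO 0.5% and DMSO controls. MTS/PMS was added for 4 h at 37 °C. A492 was read with the medium blank subtracted and expressed as % of control. IC50 was taken from three independent experiments (mean ± S.E.).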

[4] = system: UACC-903; assay: Induction of apoptosis in human UACC-903 cells assessed as non-viable cells at 1 uM after 24 hrs using annexin-V-PE/7-AAD double staining by flow cytometry; format: functional; outline: as §1
[5] = system: UACC-903; assay: Induction of apoptosis in human UACC-903 cells assessed as non-viable cells at 25 uM after 24 hrs using annexin-V-PE/7-AAD double staining by flow cytometry; format: functional; outline: as §1
[6] = system: 1205Lu; assay: Cytotoxicity against human 1205 Lu cells assessed as decrease in cell viability after 24 hrs by MTS assay; format: functional, cell-based; outline: as §3
[7] = system: UACC-903; assay: Induction of apoptosis in human UACC-903 cells assessed as viable cells at 25 uM after 24 hrs using annexin-V-PE/7-AAD double staining by flow cytometry; format: functional; details: UACC-903, 24 h, read-out: Activity; outline: as §1
[8] = system: UACC-903; assay: Induction of apoptosis in human UACC-903 cells assessed as early apoptotic cells at 5 uM after 24 hrs using annexin-V-PE/7-AAD double staining by flow cytometry; format: functional; outline: as §1
[9] = system: SK-MEL-37 (Homo sapiens); assay: Cytotoxicity against human SK-MEL-37 cells assessed as decrease in cell viability after 72 hrs by MTS assay
[10] = Cytotoxicity against human SK-MEL-37 cells after 72 hrs by MTS assay; format: functional, cell-based; outline: as §3
[11] = system: UACC-903; assay: Cytotoxicity against human UACC-903 cells assessed as decrease in cell viability after 72 hrs by MTS assay; format: functional, cell-based; outline: as §3
[12] = system: UACC-903; assay: Induction of apoptosis in human UACC-903 cells assessed as early apoptotic cells at 25 uM after 24 hrs using annexin-V-PE/7-AAD double staining by flow cytometry; format: functional; outline: as §1
[13] = system: Mus musculus; assay: Systemic toxicity in Swiss Webster mouse assessed as mortality at 10 mg/kg, ip administered every day for 28 days; format: organism-based; design: dose 10 mg/kg, route intraperitoneal; details: in vivo, 672 h; outline: as §2
[14] = system: A375-S2; assay: Cytotoxicity against human A375-S2 cells assessed as decrease in cell viability after 72 hrs by MTS assay; format: functional, cell-based; outline: as §3
[15] = Cytotoxicity against human 1205 Lu cells after 72 hrs by MTS assay; format: functional, cell-based; outline: as §3
[16] = system: UACC-903; assay: Induction of apoptosis in human UACC-903 cells assessed as late apoptotic cells at 1 uM after 24 hrs using annexin-V-PE/7-AAD double staining by flow cytometry; format: functional; outline: as §1
[17] = system: UACC-903; assay: Cytotoxicity against human UACC-903 cells after 24 hrs by MTS assay; format: functional, cell-based; details: UACC-903, 24 h; outline: as §3
[18] = Cytotoxicity against human 1205 Lu cells after 24 hrs by MTS assay; format: functional, cell-based; outline: as §3
[19] = system: UACC-903; assay: Antitumor activity against human UACC-903 cells xenografted in athymic Harlan Sprague-Dawley nude mouse assessed as reduction in tumor growth at 8.5 to 10 mg/kg, ip administered thrice per week for 24 days measured after 21 days; format: functional; details: dose mg/kg 8.5-10; route intraperitoneal
Outline: (§4)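 Female athymic nude mice, 4–6 weeks old, received 5×10^6 UACC 903 cells s.c. in DMEM/10% FBS above both rib cages. After six days they were randomized at 5 mice/group, 2 tumors/mouse. Dosing was i.p. Mon/Wed/Fri, with one arm dosed daily; controls got DMSO vehicle. Tumor dimensions (calipers, mm³) and body weight were recorded three times weekly.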

[20] = system: Mus musculus; assay: Systemic toxicity in Swiss Webster mouse assessed as reduction in body weight at 10 mg/kg, ip administered daily for 28 days; design: scale not given: the % may be the effect or the level left; details: in vivo, 672 h
[21] = system: UACC-903; assay: Induction of apoptosis in human UACC-903 cells assessed as viable cells at 5 uM after 24 hrs using annexin-V-PE/7-AAD double staining by flow cytometry; format: functional; details: UACC-903, 24 h, read-out: Activity; outline: as §1
[22] = system: UACC-903; assay: Cytotoxicity against human UACC-903 cells after 72 hrs by MTS assay; format: functional, cell-based; details: UACC-903, 72 h; outline: as §3
[23] = system: UACC-903; assay: Induction of apoptosis in human UACC-903 cells assessed as late apoptotic cells at 5 uM after 24 hrs using annexin-V-PE/7-AAD double staining by flow cytometry; format: functional; outline: as §1
[24] = system: Mus musculus; assay: Systemic toxicity in athymic Harlan Sprague-Dawley nude mouse xenografted with human UACC-903 cells assessed as reduction in body weight at 8.5 to 10 mg/kg, ip administered thrice a week for 24 days; format: organism-based; design: dose 8.5-10 mg/kg, route intraperitoneal; details: in vivo, 576 h; outline: as §4
[25] = system: Mus musculus; assay: Systemic toxicity in athymic Harlan Sprague-Dawley nude mouse xenografted with human UACC-903 cells assessed as mortality at 10 mg/kg, ip administered daily for 28 days; format: organism-based; design: dose 10 mg/kg, route intraperitoneal; details: in vivo, 672 h
[26] = system: UACC-903; assay: Induction of apoptosis in human UACC-903 cells assessed as late apoptotic cells at 25 uM after 24 hrs using annexin-V-PE/7-AAD double staining by flow cytometry; format: functional; outline: as §1
[27] = system: UACC-903; assay: Induction of apoptosis in human UACC-903 cells assessed as viable cells at 1 uM after 24 hrs using annexin-V-PE/7-AAD double staining by flow cytometry; format: functional; details: UACC-903, 24 h, read-out: Activity; outline: as §1
[28] = system: Mus musculus; assay: Systemic toxicity in Swiss Webster mouse assessed as weight loss at 10 mg/kg, ip administered every day for 28 days; format: organism-based; design: dose 10 mg/kg, route intraperitoneal; details: in vivo, 672 h; outline: as §2
[29] = system: UACC-903; assay: Induction of apoptosis in human UACC-903 cells assessed as increase in apoptotic cells after 24 hrs using annexin-V-PE/7-AAD double staining by flow cytometry; format: functional, cell-based; outline: as §1
[30] = system: A375-S2; assay: Cytotoxicity against human A375-S2 cells assessed as decrease in cell viability after 24 hrs by MTS assay; format: functional, cell-based; outline: as §3
[31] = system: SK-MEL-37 (Homo sapiens); assay: Cytotoxicity against human SK-MEL-37 cells assessed as decrease in cell viability after 24 hrs by MTS assay
[32] = system: UACC-903; assay: Cytotoxicity against human UACC-903 cells assessed as decrease in cell viability after 24 hrs by MTS assay; format: functional, cell-based; outline: as §3
[33] = Cytotoxicity against human SK-MEL-37 cells after 24 hrs by MTS assay; format: functional, cell-based; outline: as §3
[34] = system: 1205Lu; assay: Cytotoxicity against human 1205 Lu cells assessed as decrease in cell viability after 72 hrs by MTS assay; format: functional, cell-based; outline: as §3
[35] = system: UACC-903; assay: Induction of apoptosis in human UACC-903 cells assessed as non-viable cells at 5 uM after 24 hrs using annexin-V-PE/7-AAD double staining by flow cytometry; format: functional; outline: as §1
[36] = Cytotoxicity against human A375-S2 cells after 72 hrs by MTS assay; format: functional, cell-based; details: A375-S2, 72 h; outline: as §3

Structure (SMILES)	Activity [1]	Activity [2]	IC50 [3]	Activity [4]	Activity [5]	Activity [6]	viability at 25 µM [7]	Activity [8]	Activity [9]	IC50 [10]	Activity [11]	Activity [12]	Activity [13]	Activity [14]	IC50 [15]	Activity [16]	IC50 [17]	IC50 [18]	growth inhibition (GI) [19]	viability at 5 µM [21]	further results
O=C1c2cccc3cc([N+](=O)[O-])cc(c23)C(=O)N1CCN=C=S	17.9%	Toxic	7.88 µM	1.39%	0.19%	Dose-dependent effect	1.4%	22.2%	Dose-dependent effect	1730 nM	Dose-dependent effect	79.8%	Non-toxic	Dose-dependent effect	3.91 µM	7.83%	8.38 µM	5.82 µM	60%	64.7%	Activity [20]: 10%; IC50 [22]: 5.5 µM; Activity [23]: 11.9%; Activity [24]: Non-toxic; Activity [25]: Non-toxic; Activity [26]: 18.6%; viability at 1 µM [27]: 72.9%; Activity [28]: Non-toxic; Activity [29]: Dose-dependent effect; Activity [30]: Dose-dependent effect; Activity [31]: Dose-dependent effect; Activity [32]: Dose-dependent effect; IC50 [33]: 2880 nM; Activity [34]: Dose-dependent effect; Activity [35]: 1.23%; IC50 [36]: 2.81 µM
O=C1c2cccc3cccc(c23)C(=O)N1CCCCCCN=C=S	12.9%	Toxic	5.07 µM	2.99%	1.15%	Dose-dependent effect	18.7%	49.6%	Dose-dependent effect	1670 nM	Dose-dependent effect	71.6%	Non-toxic	Dose-dependent effect	5.25 µM	6.25%	9.02 µM	11.5 µM	50%	19.6%	IC50 [22]: 7.6 µM; Activity [23]: 28.7%; Activity [24]: Non-toxic; Activity [26]: 8.56%; viability at 1 µM [27]: 77.8%; Activity [28]: Non-toxic; Activity [29]: Dose-dependent effect; Activity [30]: Dose-dependent effect; Activity [31]: Dose-dependent effect; Activity [32]: Dose-dependent effect; IC50 [33]: 3070 nM; Activity [34]: Dose-dependent effect; Activity [35]: 2.11%; IC50 [36]: 3.54 µM
